Test results from ChEMBL document CHEMBL3244286, “Inactivation of trypsin-like proteases by sulfonylation. Variation of positively charged group and inhibitor length” (J Med Chem, 1978).

How the values were obtained:
Plasminogen [1] = target: T1, Plasminogen (Homo sapiens, UniProt P00747); experiment: Inhibition of 4.8 X 10^-7 M human plasmin using Z-Lys-nitrophenyl ester as substrate assessed as second-order rate inactivation constant incubated up to 1 hr at pH 7.4
Summary of the method: (§1)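 Enzyme and inhibitor incubated at room temperature in 0.1 M tris chloride, pH 7.4, with no more than 1% DMF from stocks. Aliquots were withdrawn and residual activity was assayed with Z-Lys-nitrophenyl ester. Protease concentration was set by methylumbelliferyl p-guanidinobenzoate titration. Decay was first order, k1 = 0.693/t1/2 (min), and the second-order constant is k1 divided by inhibitor concentration. Incubations with little loss of activity were stopped at 1 h.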

Prothrombin (Bos taurus) [2] = target: Prothrombin (Bos taurus) (UniProt P00735); experiment: Inhibition of 16 X 10^-7 M bovine thrombin using Z-Lys-nitrophenyl ester as substrate assessed as second-order rate inactivation constant incubated up to 1 hr at pH 7.4; summary of the method: as §1
Bos taurus = species: Bos taurus; experiment: Inhibition of 6.4 X 10^-7 M bovine trypsin using Z-Lys-nitrophenyl ester as substrate assessed as second-order rate inactivation constant incubated up to 1 hr at pH 7.4; summary of the method: as §1
[3] = target: Urokinase-type plasminogen activator (Homo sapiens) (UniProt P00749); experiment: Inhibition of 2 X 10^-7 M human urokinase using Z-Lys-thiobenzyl ester as substrate assessed as second-order rate inactivation constant incubated up to 1 hr at pH 7.4; details: in the assay text read “51 X 10^-7 M” for “2 X 10^-7 M”
Summary of the method: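 Purified urokinase incubated with inhibitor at room temperature in 0.1 M tris chloride, pH 7.4, with no more than 1% DMF. Residual activity in aliquots was read with Z-Lys-thiobenzyl ester. Enzyme was active-site titrated with methylumbelliferyl p-guanidinobenzoate. First-order k1 = 0.693/t1/2 (min), divided by inhibitor concentration to give the second-order rate. Incubations were not run past 1 h when loss was low.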

Plasma kallikrein [4] = target: T2, Plasma kallikrein (Homo sapiens, UniProt P03952); experiment: Competitive inhibition of 2 X 10^-7 M human plasma kallikrein using Z-Lys-nitrophenyl ester as substrate incubated up to 1 hr at pH 6
Summary of the method: (§2)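 Ki for competitive inhibition measured at pH 6 with Z-Lys-nitrophenyl ester as substrate. Enzyme concentrations were set by active-site titration with methylumbelliferyl p-guanidinobenzoate. Compounds were added from DMF stocks, with no more than 1% DMF in the reaction.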

Plasminogen [5] = target: T1, Plasminogen; experiment: Competitive inhibition of 4.8 X 10^-7 M human plasmin using Z-Lys-nitrophenyl ester as substrate incubated up to 1 hr at pH 6; summary of the method: as §2
Prothrombin = Prothrombin (Bos taurus, UniProt P00735); experiment: Competitive inhibition of 16 X 10^-7 M bovine thrombin using Z-Lys-nitrophenyl ester as substrate incubated up to 1 hr at pH 6
Summary of the method: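 Ki for competitive inhibition was determined at pH 6 against Z-Lys-nitrophenyl ester hydrolysis, following previously published procedures. Active enzyme concentration was set by titration with methylumbelliferyl p-guanidinobenzoate. Inhibitors were added from DMF stock solutions, with DMF at no more than 1% of the reaction mixture.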

[6] = Competitive inhibition of 6.4 X 10^-7 M bovine trypsin using Z-Lys-nitrophenyl ester as substrate incubated up to 1 hr at pH 6; parameters: species or system Bos taurus; summary of the method: as §2
Plasma kallikrein [7] = target: T2, Plasma kallikrein; experiment: Inhibition of 2 X 10^-7 M human plasma kallikrein using Z-Lys-nitrophenyl ester as substrate assessed as second-order rate inactivation constant incubated up to 1 hr at pH 7.4; summary of the method: as §1
Prothrombin (Bos taurus) [8] = target: Prothrombin (Bos taurus) (UniProt P00735); experiment: Inhibition of 16 X 10^-7 M bovine thrombin using Z-Lys-nitrophenyl ester as substrate assessed as half time required for enzyme inactivation at 5X10'-5 M at pH 7.4; summary of the method: as §1
Plasma kallikrein [9] = target: T2, Plasma kallikrein; experiment: Inhibition of 2 X 10^-7 M human plasma kallikrein using Z-Lys-nitrophenyl ester as substrate assessed as half time required for enzyme inactivation at 5X10'-6 M at pH 7.4; details: in the assay text read “5.4X10'-4 M” for “5X10'-6 M”; summary of the method: as §1
[10] = target: Urokinase-type plasminogen activator (Homo sapiens) (UniProt P00749); experiment: Inhibition of 51 X 10^-7 M human urokinase using Z-Lys-thiobenzyl ester as substrate assessed as second-order rate inactivation constant incubated up to 1 hr at pH 7.4

T1 sequence (P00747 97-580 limits assumed): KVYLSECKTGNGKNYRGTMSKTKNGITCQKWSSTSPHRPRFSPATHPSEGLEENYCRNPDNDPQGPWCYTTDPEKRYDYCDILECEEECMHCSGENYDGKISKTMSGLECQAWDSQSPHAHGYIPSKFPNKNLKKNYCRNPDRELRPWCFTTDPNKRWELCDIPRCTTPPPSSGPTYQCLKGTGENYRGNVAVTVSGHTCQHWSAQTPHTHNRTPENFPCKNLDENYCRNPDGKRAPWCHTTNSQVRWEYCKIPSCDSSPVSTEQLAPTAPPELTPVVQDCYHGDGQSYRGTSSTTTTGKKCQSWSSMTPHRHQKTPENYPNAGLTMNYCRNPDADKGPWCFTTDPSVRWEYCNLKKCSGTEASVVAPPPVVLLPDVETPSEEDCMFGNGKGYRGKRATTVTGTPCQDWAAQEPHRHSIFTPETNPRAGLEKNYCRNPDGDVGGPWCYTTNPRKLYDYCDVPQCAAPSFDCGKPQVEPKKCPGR
T1 sequence (P00747 581-810 limits assumed): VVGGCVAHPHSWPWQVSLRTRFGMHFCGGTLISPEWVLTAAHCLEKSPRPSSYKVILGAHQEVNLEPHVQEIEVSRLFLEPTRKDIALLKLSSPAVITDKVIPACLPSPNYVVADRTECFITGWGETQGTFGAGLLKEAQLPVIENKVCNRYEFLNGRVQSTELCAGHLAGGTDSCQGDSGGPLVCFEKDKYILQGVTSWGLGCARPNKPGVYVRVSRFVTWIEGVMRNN
T2 sequence (P03952 20-390 limits assumed): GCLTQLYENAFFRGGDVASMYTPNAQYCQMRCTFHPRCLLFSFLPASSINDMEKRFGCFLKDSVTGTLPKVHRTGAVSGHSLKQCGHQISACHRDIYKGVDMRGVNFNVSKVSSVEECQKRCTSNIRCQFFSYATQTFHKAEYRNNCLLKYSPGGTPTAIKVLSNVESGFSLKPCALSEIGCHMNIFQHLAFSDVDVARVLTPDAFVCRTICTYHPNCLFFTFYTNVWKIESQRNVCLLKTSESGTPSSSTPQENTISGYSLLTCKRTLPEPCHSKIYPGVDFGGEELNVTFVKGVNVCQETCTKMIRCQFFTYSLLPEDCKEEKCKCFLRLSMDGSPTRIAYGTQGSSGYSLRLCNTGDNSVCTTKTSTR
T2 sequence (P03952 391-638 limits assumed): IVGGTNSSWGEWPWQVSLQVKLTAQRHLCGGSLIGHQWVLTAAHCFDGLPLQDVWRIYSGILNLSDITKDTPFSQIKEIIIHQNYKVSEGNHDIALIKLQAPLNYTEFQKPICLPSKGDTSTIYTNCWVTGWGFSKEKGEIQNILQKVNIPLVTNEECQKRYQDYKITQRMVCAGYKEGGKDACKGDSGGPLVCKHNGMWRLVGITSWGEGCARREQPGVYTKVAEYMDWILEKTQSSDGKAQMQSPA

Row | Compound | Kinact (Plasminogen [1]) | Kinact (Prothrombin (Bos taurus) [2]) | Kinact (Bos taurus) | Kinact [3] | Ki (Plasma kallikrein [4]) | Ki (Plasminogen [5]) | Ki (Prothrombin) | Ki [6] | Kinact (Plasma kallikrein [7]) | T1/2 (Prothrombin (Bos taurus) [8]) | T1/2 (Plasma kallikrein [9]) | Kinact [10]
1 | N=C(N)SCc1ccc(CS(=O)(=O)Oc2ccc([N+](=O)[O-])cc2)cc1 | 0.117 M⁻¹ s⁻¹ | 0 M⁻¹ s⁻¹ | 25 M⁻¹ s⁻¹ | 10 M⁻¹ s⁻¹ | 320 µM | 1150 µM | 930 µM | 390 µM |  |  |  | 
2 | CNC(=N)SCc1ccc(S(=O)(=O)Oc2ccc([N+](=O)[O-])cc2)cc1 | 0 M⁻¹ s⁻¹ | 0 M⁻¹ s⁻¹ | 0 M⁻¹ s⁻¹ |  |  |  |  |  | 0 M⁻¹ s⁻¹ |  |  | 
3 | O=[N+]([O-])c1ccc(OS(=O)(=O)Cc2ccc(-[n+]3ccccc3)cc2)cc1 | 0 M⁻¹ s⁻¹ | 0 M⁻¹ s⁻¹ | 0 M⁻¹ s⁻¹ |  |  |  |  |  | 0 M⁻¹ s⁻¹ |  |  | 
4 | C[N+](C)(C)Cc1ccc(S(=O)(=O)Oc2ccc([N+](=O)[O-])cc2)cc1 | 0.833 M⁻¹ s⁻¹ | 2.45 M⁻¹ s⁻¹ |  |  |  |  |  |  | 0 M⁻¹ s⁻¹ |  |  | 
5 | C[S+](C)Cc1ccc(S(=O)(=O)Oc2ccc([N+](=O)[O-])cc2)cc1 | 0 M⁻¹ s⁻¹ | 0 M⁻¹ s⁻¹ | 0 M⁻¹ s⁻¹ |  |  |  |  |  | 0 M⁻¹ s⁻¹ |  |  | 
6 | O=[N+]([O-])c1ccc(OS(=O)(=O)c2ccc(C[n+]3ccccc3)cc2)cc1 | 0 M⁻¹ s⁻¹ | 0 M⁻¹ s⁻¹ | 0 M⁻¹ s⁻¹ |  |  |  |  |  |  |  |  | 
7 | N=C(N)SCc1ccc(CS(=O)(=O)Oc2cccc([N+](=O)[O-])c2)cc1 | 0 M⁻¹ s⁻¹ | 0 M⁻¹ s⁻¹ | 7.17 M⁻¹ s⁻¹ |  |  |  |  |  | 0 M⁻¹ s⁻¹ |  |  | 
8 | O=[N+]([O-])c1ccc(OS(=O)(=O)Cc2cccc(-[n+]3ccccc3)c2)cc1 | 0 M⁻¹ s⁻¹ | 0 M⁻¹ s⁻¹ | 0 M⁻¹ s⁻¹ | 0 M⁻¹ s⁻¹ |  |  |  |  | 0 M⁻¹ s⁻¹ |  |  | 
9 | C[S+](C)c1ccc(CS(=O)(=O)Oc2ccc([N+](=O)[O-])cc2)cc1 | 0 M⁻¹ s⁻¹ | 0 M⁻¹ s⁻¹ | 0 M⁻¹ s⁻¹ |  |  |  |  |  | 0 M⁻¹ s⁻¹ |  |  | 
10 | N=C(N)SCc1ccc(S(=O)(=O)Oc2ccc([N+](=O)[O-])cc2)cc1 | 2.08 M⁻¹ s⁻¹ | 9.67 M⁻¹ s⁻¹ |  |  |  |  |  |  | 0.183 M⁻¹ s⁻¹ | 22 min | > 120 min | 1.53 M⁻¹ s⁻¹
11 | C[S+](C)c1cccc(CS(=O)(=O)Oc2ccc([N+](=O)[O-])cc2)c1 | 0 M⁻¹ s⁻¹ | 0 M⁻¹ s⁻¹ | 0 M⁻¹ s⁻¹ |  |  |  |  |  | 0 M⁻¹ s⁻¹ |  |  | 
